# Compound activity deposited in PubChem BioAssay by several laboratories.
# Granule exo inh – lytic granule exocytosis inhibition; AID 651702; actives 0.66% (n = 360,000); inhibition, % at 10 µM; TALL-104 LAMP-1 surface exposure, flow cytometry; cells stimulated with thapsigargin and PMA;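 active = inhibition above about 55%, limit read from the data; inconclusive = no clear call, values can overlap the other calls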
# Myeloid diff MLP – compounds promoting myeloid differentiation; actives 1% (n = 360,000); AID 624256; calls only at 10 µM; ER-HoxA9 myeloid progenitors, lysozyme-GFP differentiation, flow cytometry;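 active = normalized GFP-positive differentiation at or above the plate's own cutoff, the solvent-only control mean plus 3 SD; inconclusive = no clear call, values can overlap the other calls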;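 note: cells exposed to compound for four days before flow analysis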
# CSN deneddyl inh – inhibitors of human CSN-mediated cullin deneddylation; Purified CSN, SCF-Nedd8-OG deneddylation, fluorescence polarization; Q92905; actives 0.38% (n = 360,000); inhibition, % at 12.5 µM;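 active = pattern-corrected inhibition above about 35%, with an unprinted fluorescence ratio check between 0.5 and 1.5, limit read from the data, passing the limit was not always enough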;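 note: 0% = enzyme with substrate and 100% = substrate without enzyme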
#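 assay system = purified human Csn5 enzyme expressed in HEK293T cells | amount = 0.24 nM enzyme | buffer or medium = Tris/NaCl/DTT buffer, pH 7.5 | reagent = 10 nM SCFSkp2-Nedd8OG | compound = one concentration, 12.5 µM, 0.25% DMSO | times = 90 min reaction at room temperature | signal = FP | read-out basis = % inhibition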
# HNF4A DNA FP – change in binding of human HNF4 alpha to DNA; HNF4a-FITC DNA binding, fluorescence polarization, 1 h; AID 1224865; actives 0.3% (n = 360,000); activity change, % at 10 µM; in the data active = activity change above about 30%, passing the limit was not always enough
# Target sequence (P41235 whole entry, looked up): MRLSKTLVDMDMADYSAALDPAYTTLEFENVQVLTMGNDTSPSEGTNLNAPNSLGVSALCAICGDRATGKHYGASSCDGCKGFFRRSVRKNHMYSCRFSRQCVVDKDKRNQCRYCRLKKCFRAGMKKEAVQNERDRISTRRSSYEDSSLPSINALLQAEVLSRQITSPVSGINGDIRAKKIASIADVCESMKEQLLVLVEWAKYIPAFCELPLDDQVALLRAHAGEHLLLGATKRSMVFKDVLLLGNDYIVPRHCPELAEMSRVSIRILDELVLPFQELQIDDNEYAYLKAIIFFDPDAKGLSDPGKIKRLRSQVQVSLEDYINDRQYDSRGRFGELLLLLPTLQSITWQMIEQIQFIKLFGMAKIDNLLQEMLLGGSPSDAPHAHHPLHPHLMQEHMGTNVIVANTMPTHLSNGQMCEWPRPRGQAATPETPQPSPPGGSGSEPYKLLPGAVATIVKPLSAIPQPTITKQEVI
# Myeloid diff – compounds promoting myeloid differentiation; shares compounds with Myeloid diff MLP; ER-HoxA9 myeloid progenitors, GFP/Mac1 double-positive flow; calls only; actives 2% (n = 2,300);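 active = share of green or green-and-red cells above 9 and 9% in run 1 or 4 and 3% in run 2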
# GFP autofluor – counter-screen for myeloid differentiation promoters: compound fluorescence; shares compounds with Myeloid diff MLP; ER-HoxA9 myeloid progenitors, no estrogen, GFP autofluorescence flow cytometry; vehicle wells 0%, positive control 100%; fluorescence response, % (concentration not given with the values); actives 7.4% (n = 2,300);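 active = over 5% cells positive for green fluorescent reporter, or over 2% positive for both it and APC stain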;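 note: range taken on the double positive population between DMSO and positive control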
# * marks the source's active call; other numbers are inactive results; i = inactive; ? = inconclusive; · = not tested or not shown; + = active, no number. An excerpt weighted towards active compounds, which were near 2.2% of everything screened.
SMILES,Granule exo inh,Myeloid diff MLP,CSN deneddyl inh,HNF4A DNA FP,Myeloid diff,GFP autofluor
N#CC1=C(N)Oc2n[nH]c(-c3ccccc3)c2C12C(=O)Nc1ccccc12 (centres undefined),0,i,-3,-4,i,0
Cc1c(Cl)cc(C(C)C)c(O)c1CN1CCOCC1,-1,i,-4,-2,·,·
COc1ccc(NC2=C(NC(C)=O)C(=O)c3ccccc3C2=O)cc1,-13,+,0,2,+,0
CC1CCN(CC(=O)Nc2ccccc2C#N)CC1,0,+,4,-6,i,0
Cc1c(C)c2c(OCC(=O)N[C@@H](Cc3ccccc3)C(=O)O)cc3c(c2oc1=O)CCC(C)(C)O3,2,i,4,3,i,0
CCCN(CC(=O)Nc1ccccc1OC)C(=O)Cn1c(=O)oc2ccccc21,20,i,-2,-1,·,·
CN(CC(=O)Nc1ccccc1C(F)(F)F)C(=O)C1=COCCO1,-2,i,-3,1,·,·
O=C(CCc1c[nH]c2ccccc12)OCc1cccc([N+](=O)[O-])c1,15,i,2,1,·,·
Cc1ccc(NS(=O)(=O)c2ccc(Cl)c(C(=O)Nc3ccccc3-c3nc4ccccc4[nH]3)c2)cc1C,14,i,-12,-2,i,0
CCC(CC)C(=O)N1CCN(Cc2ccc3c(c2)OCO3)CC1,0,i,1,4,i,2
Cc1ccc(S(=O)(=O)c2cc3c(=O)n4ccccc4nc3n(Cc3ccco3)c2=N)cc1,2,i,38*,-26,i,0
COc1ccc([C@H]2[C@@H]3C=CCC[C@@]3(C)C(=O)N2Cc2ccccc2)cc1Cl,2,i,3,-5,i,1
Fc1ccc(NC(=S)N2CCOCC2)cc1Cl,0,i,-2,2,·,·
CC[n+]1c(C)cc(C)n1-c1ccccc1,2,i,-9,-3,i,0
O=C(NCc1ccco1)c1ccc2c(c1)N(Cc1ccccc1)CCS2,-3,i,2,6,i,1
Cc1ccccc1OCC(=O)OCC(=O)c1c[nH]c2ccccc12,7,i,-8,3,·,·
COc1ccc(N(CC(=O)NCCC2=CCCCC2)S(=O)(=O)c2ccccc2)cc1OC,1,i,6,-1,·,·
CNC(=O)N(O)C1N(/N=C/c2ccccc2OC)C(=S)SC1(C)C (centres undefined),0,·,0,3,·,·
Cc1ccc(-c2cnc3c(c2)C(=O)N([C@H](C)CO)C[C@@H](C)[C@@H](CN(C)C(=O)Cc2ccccc2)O3)cc1,-5,i,6,2,i,0
O=[N+]([O-])c1ccccc1-c1ccc(C(=S)N2CCN(c3ccccc3)CC2)o1,-5,+,5,5,i,0
c1cc2c(cc1NC1CCCCCC1)OCO2,-1,+,3,-3,i,0
NC(=O)SCC(=O)Nc1ccc(Cl)c(Cl)c1,3,i,-3,2,·,·
COc1ccc2c(c1OC)CN1CCc3cc4c(cc3[C@@H]1[C@@H]2O)OCO4,-2,+,-2,-21,i,3
COc1ccccc1C(=O)Nn1c(C2CCC2)nc2ccccc2c1=O,0,i,3,-1,·,·
O=C1c2ccccc2NC(c2ccco2)N1/N=C/c1ccco1 (centres undefined),-2,i,-18,-1,·,·
C/C(=N\Nc1cc(N2CCOCC2)ncn1)c1ccc(O)cc1,2,i,-2,4,·,·
COc1ccc(C)cc1Nc1n[n+](-c2ccccc2)c(-c2ccc(NC(C)=O)cc2)s1,3,i,4,8,·,·
C[C@H]1CN([C@@H](C)CO)C(=O)Cc2cc(NC(=O)CCC(F)(F)F)ccc2O[C@H]1CN(C)CC1CC1,13,i,-3,-2,·,·
